First the molecules themselves.
B1: tRNA (parent)
chain: GUUCCGUUGGCGUAAUGGUAACGCGUCUCCCUCCUAAGGAGAAGACUGCGGGUUCGAGUCCCGUACGGAACG

This sample holds only a part of the variants without activity.

Data on 167 variants can be found in the RNAGym collection of RNA variant scans (doi:10.1126/science.aae0568).

Variants of B1 are the subject of this series. The experiment in a line: yeast fitness relative to wild type (ratio to wild type); higher = fitter; tRNA-Arg(CCU), competitive growth, 37 C, YPD. The gist of the method:
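Changes in genotype frequencies gave Darwinian fitness relative to wild type. Frequencies were read by 100-nucleotide paired-end sequencing of gene amplicons before and after pooled Saccharomyces cerevisiae strains, carrying tRNA-Arg(CCU) gene variants at the native locus, were competed in YPD at 37°C for 24 hours in six replicates. A genotype was kept only with ≥ 100 starting reads, and estimates < 0.5 were set to 0.5.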
Turning to U8C C11U G17C C31A A65C, the yeast fitness is no more than 0.5.

Turning to U8C C29A C34G A36G A40C G41A U47A U64C, the yeast fitness was no more than 0.5.

U8C C11A A20U C66U: the yeast fitness is no more than 0.5.

On to U8A G18C C27U A65C, for which the yeast fitness is no more than 0.5.

U8A U28C: the yeast fitness turned out to be 0.738.

On to U8C C24U A42C G50U, for which the yeast fitness was 0.674.

Regarding U8C C27U U28G C33G A36G, the yeast fitness is no more than 0.5.

With U8C U16C A69C, the yeast fitness was 0.709.

Regarding U8C A15U U16A U26A G58A, the yeast fitness was no more than 0.5.

Take U8C C29A C34G A36G A37G A40C U47A U64C: the yeast fitness was no more than 0.5.

For U8C U13A U32C A69U, the yeast fitness came to 0.677.

For the variant U8C A57U C61U, the yeast fitness worked out at 0.536.

U8A G50C G56A: the yeast fitness is no more than 0.5.

Turning to U8C A21G A70G, the yeast fitness stood at 0.747.

As to U8C U16C A65G, the yeast fitness was 0.707.

On to U8C G18C C27A C33U A65C A69C, for which the yeast fitness was no more than 0.5.

U8C G18C A21C U47A G48C U54G A65C: the yeast fitness is no more than 0.5.

Turning to U8A U13A G18C C24G U32G G58U, the yeast fitness was no more than 0.5.

U8A U26A C29A A65C A70C: the yeast fitness was no more than 0.5.

Regarding U8C A15G G25C A45U, the yeast fitness amounted to 0.684.

As for U8A U59C, the yeast fitness is 0.748.

As to U8C A45C C46U, the yeast fitness was 0.716.

As for U8C A15U A20C G23A G50C, the yeast fitness was no more than 0.5.

For the variant U8C C11U C27A C30G C46U U47A, the yeast fitness came out at 0.603.

As to U8C C22A U53A, the yeast fitness was no more than 0.5.

Consider U8C G17C G58C, for which the yeast fitness was no more than 0.5.

For U8C C46U C49G, the yeast fitness is 0.701.

Turning to U8C A15G U19A C29A A36G G51A, the yeast fitness was no more than 0.5.

Regarding U8C A15C A57G A69C, the yeast fitness was no more than 0.5.

As to U8C G23C, the yeast fitness was 0.642.

For U8C G41C A69U, the yeast fitness stood at 0.637.

As to U8C A42G C49G C62A, the yeast fitness was no more than 0.5.

In the case of U8A U26A, the yeast fitness came out at 0.733.

For U8A U26G, the yeast fitness amounted to 0.666.

On to U8A U26C, for which the yeast fitness was found to be 0.646.

Turning to U8A G18A C30G A40C U47C G52A, the yeast fitness was no more than 0.5.

Take U8C G50A: the yeast fitness is 0.773.

In the case of U8C U13C U47C A65G, the yeast fitness was no more than 0.5.

As to U8A G18C G25C, the yeast fitness was no more than 0.5.

For U8A G44C A57U, the yeast fitness was no more than 0.5.

In the case of U8A G67A, the yeast fitness is 0.586.

With U8A G38A A40C C49U U54C C60G, the yeast fitness was no more than 0.5.

U8C C34G G58C C62U: the yeast fitness is no more than 0.5.

For the variant U8C A40G C55U A65C, the yeast fitness was no more than 0.5.

U8C A20G C66U: the yeast fitness turned out to be 0.624.

Turning to U8C C22G U54A U59A C61U, the yeast fitness was no more than 0.5.

As to U8A G18C C27U U32C C66G A70U, the yeast fitness was no more than 0.5.

Take U8C C24U U26A: the yeast fitness was determined as 0.607.

For U8C C29U, the yeast fitness turned out to be 0.937.

Turning to U8C C29A, the yeast fitness stood at 0.664.

Take U8C C61A A65U: the yeast fitness is no more than 0.5.

On to U8C A36U G38A G68C, for which the yeast fitness is no more than 0.5.

As to U8A U26A C55G, the yeast fitness is no more than 0.5.

For the variant U8C G12A C29U U35G C62U, the yeast fitness was no more than 0.5.

Turning to U8C A57C, the yeast fitness is 0.599.

U8C A57U: the yeast fitness turned out to be 0.788.

As to U8C A57G, the yeast fitness turned out to be 0.856.

In the case of U8C A21U C24A, the yeast fitness was no more than 0.5.

As for U8C C11A C30A, the yeast fitness was no more than 0.5.

Regarding U8C G48C G63C A70C, the yeast fitness was no more than 0.5.

Regarding U8C C27U C62U, the yeast fitness was 0.736.

As to U8C C27A A42C, the yeast fitness turned out to be 0.532.

As for U8C C55A, the yeast fitness amounted to 0.739.

With U8C G9C C49U G68U, the yeast fitness is no more than 0.5.

For the variant U8C G44A U53C C55U A70U, the yeast fitness is no more than 0.5.

Consider U8C C24A, for which the yeast fitness was determined as 0.616.

Regarding U8C C22U C27U G58C, the yeast fitness was no more than 0.5.

On to U8C C49A G68C, for which the yeast fitness is no more than 0.5.

As to U8C G18C G50A C60U, the yeast fitness is 0.546.

Turning to U8C U16A C27U C55G, the yeast fitness was found to be 0.691.

Regarding U8C G12A, the yeast fitness amounted to 0.714.

Regarding U8A G25A C29G A37C A65U, the yeast fitness is no more than 0.5.

On to U8C C31G A45G C62G, for which the yeast fitness is no more than 0.5.

Regarding U8C A14U C30A C61U C62A A70G, the yeast fitness came to 0.532.

On to U8C C27U A42U, for which the yeast fitness is 0.552.

On to U8C C30G C33G, for which the yeast fitness is no more than 0.5.

In the case of U8C U16C, the yeast fitness amounted to 0.861.

Turning to U8C A42U C62A C66U, the yeast fitness was no more than 0.5.

With U8A U13A A14C U16C, the yeast fitness was no more than 0.5.

For the variant U8C G10C A15C A43C, the yeast fitness was no more than 0.5.

For the variant U8C C11U U16C C46U C49A, the yeast fitness came to 0.573.

Turning to U8C C27G C29A A70G, the yeast fitness was no more than 0.5.

Regarding U8A G18C G25C A57U C60U C61A, the yeast fitness is no more than 0.5.

As for U8C G52A, the yeast fitness is 0.765.

Take U8C C46A G50C: the yeast fitness amounted to 0.567.

U8C G17A: the yeast fitness was found to be 0.711.

As to U8A U54C, the yeast fitness turned out to be 0.657.

Take U8C C29U U35G C62U: the yeast fitness was no more than 0.5.

U8C A14G G68A: the yeast fitness is 0.534.

Turning to U8C A14U G48C A70C, the yeast fitness is no more than 0.5.

Turning to U8C C24U A45U, the yeast fitness amounted to 0.608.

Regarding U8C G23C C27G G50A C66G A69G, the yeast fitness stood at 0.836.

For U8C A15C U32C A69C, the yeast fitness is no more than 0.5.

Turning to U8C C33U A70U, the yeast fitness is no more than 0.5.

Consider U8C G38C C49U C62U A69U, for which the yeast fitness was 0.568.

Regarding U8C U16C A21C C49A G58A C66U G68A, the yeast fitness is no more than 0.5.

With U8C G18A, the yeast fitness came to 0.686.

Turning to U8C A43C C49G C61A, the yeast fitness is 0.693.

Consider U8C U13C A36U G38A A65C, for which the yeast fitness was no more than 0.5.

Take U8C G48A: the yeast fitness is 0.899.

With U8C G9C A37U G38A G39A, the yeast fitness was no more than 0.5.

In the case of U8C C22U C31U C60A, the yeast fitness was no more than 0.5.

For the variant U8C C22U, the yeast fitness was determined as 0.768.

On to U8C C22A, for which the yeast fitness came out at 0.932.

Regarding U8C U16C C61G A69C, the yeast fitness was no more than 0.5.

As for U8C A57G C66U, the yeast fitness worked out at 0.704.

Take U8C G12A G63A: the yeast fitness was no more than 0.5.

Take U8C G51C G58C: the yeast fitness was no more than 0.5.

Take U8C A43U G50C: the yeast fitness is no more than 0.5.

Take U8C U13A C24U C29G C33A U47A C55U A65C A69G: the yeast fitness is no more than 0.5.

Consider U8C A42U, for which the yeast fitness was found to be 0.791.

Consider U8C G48C G52A C66A, for which the yeast fitness was no more than 0.5.

As for U8C G12C U32G A42U, the yeast fitness is no more than 0.5.

Take U8C A15C G41A G52C: the yeast fitness was no more than 0.5.

As to U8C G10A A40G, the yeast fitness is 0.551.

U8C G50A A69U: the yeast fitness worked out at 0.804.

For the variant U8C G44A, the yeast fitness stood at 1.01.

In the case of U8C C61G, the yeast fitness was 0.678.

Take U8C C30G C46A U47G C49A G52A G58C U64G A65G: the yeast fitness was no more than 0.5.

Regarding U8C U13A C22A A42U, the yeast fitness was no more than 0.5.

Take U8C A20U A21U U26G C31A U53A A69C: the yeast fitness is no more than 0.5.

For the variant U8C C30G C49A G68A, the yeast fitness is no more than 0.5.

In the case of U8C U13A C29A C31G, the yeast fitness was no more than 0.5.

With U8C C27U C31A C55A G56A A65G, the yeast fitness is no more than 0.5.

As for U8C G51A, the yeast fitness came out at 0.817.

Take U8A U26C A43U C55U: the yeast fitness was no more than 0.5.

Regarding U8C C11G G63A C66G, the yeast fitness was no more than 0.5.

Turning to U8C A36G, the yeast fitness amounted to 0.865.

Consider U8C A43C C49G, for which the yeast fitness turned out to be 0.597.

Turning to U8C C22A U64A G68C, the yeast fitness is no more than 0.5.

Take U8C C11A C66G: the yeast fitness was no more than 0.5.

On to U8C A42U C62U A65C, for which the yeast fitness is 0.534.

With U8C A15C U32C C61U A65U C66U, the yeast fitness was no more than 0.5.

For U8C C27U, the yeast fitness was 0.792.

Turning to U8C C27G, the yeast fitness worked out at 0.647.

In the case of U8C C27A, the yeast fitness stood at 0.791.

In the case of U8C A37C, the yeast fitness was determined as 0.892.

As to U8C A42U A70G, the yeast fitness came to 0.729.

With U8C C11A G18C C27G, the yeast fitness was no more than 0.5.

Turning to U8C A15C C31A, the yeast fitness was no more than 0.5.

Take U8A U13A A14C U16A G67A: the yeast fitness was 0.584.

Consider U8A U19G C22U G58A, for which the yeast fitness is 0.568.

As for U8C A20G C33A G44A C61U, the yeast fitness was no more than 0.5.

U8C C49U C61A: the yeast fitness was no more than 0.5.

Take U8A G18A G41C A57G: the yeast fitness was no more than 0.5.

Turning to U8C U13G C22U, the yeast fitness stood at 0.529.

For U8C C22G C49U U64C, the yeast fitness is 0.679.

Take U8C A14U C30A C66U A70G: the yeast fitness was 0.546.

For U8C G23A A65C, the yeast fitness turned out to be 0.571.

Take U8C C24G C29A A43U G68C: the yeast fitness is no more than 0.5.

With U8C A15U G38C G39A A43C C60G A65C, the yeast fitness was no more than 0.5.

As for U8C C55U G63A, the yeast fitness turned out to be 0.552.

U8A G23A: the yeast fitness stood at 0.597.

Take U8C A21C C27U C49U G58C C61A A65U: the yeast fitness is no more than 0.5.

With U8A G25A U26A A42C, the yeast fitness is no more than 0.5.

Consider U8A G18C C24A U32C A69U, for which the yeast fitness amounted to 0.565.

Regarding U8C C29G U35G C61U, the yeast fitness is no more than 0.5.

Take U8C C22U G58C: the yeast fitness was no more than 0.5.

As for U8C C11G C46U, the yeast fitness is no more than 0.5.

U8C C30G C31G U54C C61G: the yeast fitness was no more than 0.5.

On to U8C A14C C33A C46A G67A, for which the yeast fitness was no more than 0.5.

Regarding U8C A15C C34U A57C, the yeast fitness was no more than 0.5.

Take U8C C11U C46U C49A: the yeast fitness was no more than 0.5.

In the case of U8C A14U C22G C30U A57C C61A G67A, the yeast fitness was no more than 0.5.

For the variant U8C A20G C61G, the yeast fitness is no more than 0.5.

For U8C A15C U32C, the yeast fitness is no more than 0.5.

For U8C A45U U59C, the yeast fitness turned out to be 0.57.
